Experimental data taken from ChEMBL document CHEMBL1122180, “Potential histamine H2-receptor antagonists. 4. Benzylhistamines” (J Med Chem, 1982).
Values belong to the compound of their own block, whether it stands above or below them. Active and inactive are the calls of the source. The calls are words filed in the database; no cut-off is given here.

Experiments:
[1] = biological target: Histamine H2 receptor (Rattus norvegicus) (UniProt P25102); experiment: In vivo agonist activity against histamine H2-receptor in lumen-perfused stomach of atropinized (1 mg/kg) anesthetized rat gastric secretion at 64 ug/kg; -ve; format: functional, organism-based
Summary of the method: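 In vivo, urethane-anaesthetised rat given atropine (1 mg kg⁻¹), lumen-perfused stomach, acid secretion as read-out. Compounds given intravenously as single doses and matched against single histamine doses (0.5–1 μM kg⁻¹).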

[2] = biological target: Histamine H2 receptor (Cavia porcellus) (UniProt P47747); experiment: Agonist activity was measured for histamine H2-receptor in guinea pig atrium; -ve; <0.1% of histamine (781 uM/L); format: functional, tissue-based; details: Cardiac atrium
[3] = biological target: Histamine H1 receptor (Cavia porcellus) (UniProt P31389); experiment: In vitro agonist activity against histamine H1-receptor in guinea pig ileum in the presence of atropine (0.5 uM) relative to histamine; -ve; <0.1% of histamine (781 uM/L); format: functional, tissue-based
Summary of the method: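 Isolated guinea pig ileum with atropine (0.5 μM) present. Agonist activity assayed up to 781 μM (0.1% histamine). Activity relative to histamine taken from cumulative dose–response curves. A 2+2 parallel assay was run for one compound.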

[4] = biological target: Histamine H2 receptor (Cavia porcellus) (UniProt P47747); experiment: Antagonist activity was measured for histamine H2-receptor in guinea pig atrium; -ve; 486 uM/L; format: functional, tissue-based; details: Cardiac atrium
Summary of the method: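 Isolated guinea pig right atrium with propranolol (0.5 μM) present. Compounds tested as antagonists against histamine (0.2–781 μM) at up to 486 μM. Active compounds run at three dose levels (five observations).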

[5] = biological target: Histamine H2 receptor (Rattus norvegicus) (UniProt P25102); experiment: In vivo antagonist activity against histamine H2-receptor in lumen-perfused stomach of atropinized (1 mg/kg) anesthetized rat gastric secretion at 128 ug/kg; -ve; format: functional, organism-based
[6] = biological target: Histamine H1 receptor (Cavia porcellus) (UniProt P31389); experiment: In vitro antagonist activity against histamine H1-receptor in guinea pig ileum in the presence of atropine (0.5 uM); format: functional, tissue-based
Summary of the method: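 Isolated guinea pig ileum with atropine (0.5 μM) present. Antagonism measured against histamine (0.1–109 μM)-stimulated contraction. Cumulative dose–response curves plotted for active compounds at three dose levels (nine observations).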

[7] = biological target: Histamine H2 receptor (Cavia porcellus) (UniProt P47747); experiment: Antagonist activity was measured for histamine H2-receptor in guinea pig atrium; -ve; format: functional, tissue-based; details: Cardiac atrium
Summary of the method: (§1)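 Guinea pig right atrium in vitro, propranolol (0.5 μM) present. Test compounds given up to 486 μM against histamine (0.2–781 μM). Any active compound was run at three dose levels (five observations).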

[8] = biological target: Histamine H1 receptor (Cavia porcellus) (UniProt P31389); experiment: In vitro agonist activity against histamine H1-receptor in guinea pig ileum in the presence of atropine (0.5 uM) relative to histamine; format: functional, tissue-based
Summary of the method: (§2)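 Isolated guinea pig ileum contraction with atropine (0.5 μM). Agonism tested up to 781 μM (0.1% histamine). Relative activity came from cumulative dose–response curves; one compound was run as a 2+2 parallel assay.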

[9] = biological target: Histamine H2 receptor (Rattus norvegicus) (UniProt P25102); experiment: In vivo agonist activity against histamine H2-receptor in lumen-perfused stomach of atropinized (1 mg/kg) anesthetized rat gastric secretion at 187 ug/kg; -ve; format: functional, organism-based
Summary of the method: (§3)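 Urethane-anesthetized rat, atropinized (1 mg kg⁻¹), lumen-perfused stomach, acid output. Single intravenous doses of compound matched against histamine doses (0.5–1 μM kg⁻¹). Potency relative to histamine compared on peak responses.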

[10] = biological target: Histamine H2 receptor (Rattus norvegicus) (UniProt P25102); experiment: In vivo antagonist activity against histamine H2-receptor in lumen-perfused stomach of atropinized (1 mg/kg) anesthetized rat gastric secretion at 187 ug/kg; weak inhibition; format: functional, organism-based; details: filed as antagonist
[11] = biological target: Histamine H2 receptor (Cavia porcellus) (UniProt P47747); experiment: Antagonist activity was measured for histamine H2-receptor in guinea pig atrium; 486 uM/L; format: functional, tissue-based; details: Cardiac atrium; summary of the method: as §1
[12] = biological target: Histamine H2 receptor (Cavia porcellus) (UniProt P47747); experiment: Agonist activity was measured for histamine H2-receptor in guinea pig atrium.; format: functional, tissue-based; details: Cardiac atrium
[13] = biological target: Histamine H2 receptor (Rattus norvegicus) (UniProt P25102); experiment: In vivo agonist activity against histamine H2-receptor in lumen-perfused stomach of atropinized (1 mg/kg) anesthetized rat gastric secretion; format: functional, organism-based; summary of the method: as §3
[14] = biological target: Histamine H1 receptor (Cavia porcellus) (UniProt P31389); experiment: In vitro agonist activity against histamine H1-receptor in guinea pig ileum in the presence of atropine (0.5 uM) relative to histamine.; format: functional, tissue-based; summary of the method: as §2
[15] = biological target: Histamine H2 receptor (Rattus norvegicus) (UniProt P25102); experiment: In vivo antagonist activity against histamine H2-receptor in lumen-perfused stomach of atropinized (1 mg/kg) anesthetized rat gastric secretion at 256 ug/kg; -ve; format: functional, organism-based
[16] = biological target: Histamine H2 receptor (Rattus norvegicus) (UniProt P25102); experiment: In vivo agonist activity against histamine H2-receptor in lumen-perfused stomach of atropinized (1 mg/kg) anesthetized rat gastric secretion at 512 ug/kg; -ve; format: functional, organism-based; summary of the method: as §3
[17] = biological target: Histamine H2 receptor (Rattus norvegicus) (UniProt P25102); experiment: In vivo antagonist activity against histamine H2-receptor in lumen-perfused stomach of atropinized (1 mg/kg) anesthetized rat gastric secretion at 512 ug/kg; -ve; format: functional, organism-based
[18] = biological target: Histamine H2 receptor (Cavia porcellus) (UniProt P47747); experiment: Agonist activity was measured for histamine H2-receptor in guinea pig atrium; format: functional, tissue-based; details: Cardiac atrium
[19] = biological target: Histamine H1 receptor (Cavia porcellus) (UniProt P31389); experiment: In vitro antagonist activity against histamine H1-receptor in guinea pig ileum in the presence of atropine (0.5 uM).; format: functional, tissue-based
Summary of the method: (§4)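 Guinea pig ileum in vitro with atropine (0.5 μM) present. Compounds tested against histamine-stimulated contraction (histamine 0.1–109 μM). Cumulative dose–response curves plotted for active compounds at three dose levels (nine observations); pA2 derived.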

[20] = biological target: Histamine H2 receptor (Rattus norvegicus) (UniProt P25102); experiment: In vivo agonist activity against histamine H2-receptor in lumen-perfused stomach of atropinized (1 mg/kg) anesthetized rat gastric secretion at 256 ug/kg; -ve; format: functional, organism-based; summary of the method: as §3
[21] = biological target: Histamine H2 receptor (Rattus norvegicus) (UniProt P25102); experiment: In vivo agonist activity against histamine H2-receptor in lumen-perfused stomach of atropinized (1 mg/kg) anesthetized rat gastric secretion at 128 ug/kg; -ve; format: functional, organism-based; summary of the method: as §3
[22] = biological target: Histamine H1 receptor (Cavia porcellus) (UniProt P31389); experiment: In vitro agonist activity against histamine H1 receptor in guinea pig ileum in the presence of atropine (0.5 uM) relative to histamine; -ve; <0.1% of histamine (781 uM/L); format: functional, tissue-based; summary of the method: as §2
[23] = biological target: Histamine H1 receptor (Cavia porcellus) (UniProt P31389); experiment: In vitro antagonist activity against histamine H1 receptor in guinea pig ileum in the presence of atropine (0.5 uM); format: functional, tissue-based; summary of the method: as §4
[24] = biological target: Histamine H2 receptor (Cavia porcellus) (UniProt P47747); experiment: Antagonist activity was measured for histamine H2-receptor in guinea pig atrium.; format: functional, tissue-based; details: Cardiac atrium; summary of the method: as §1

Chain of Histamine H2 receptor (Cavia porcellus) (P47747 whole entry, the tested form may be a part): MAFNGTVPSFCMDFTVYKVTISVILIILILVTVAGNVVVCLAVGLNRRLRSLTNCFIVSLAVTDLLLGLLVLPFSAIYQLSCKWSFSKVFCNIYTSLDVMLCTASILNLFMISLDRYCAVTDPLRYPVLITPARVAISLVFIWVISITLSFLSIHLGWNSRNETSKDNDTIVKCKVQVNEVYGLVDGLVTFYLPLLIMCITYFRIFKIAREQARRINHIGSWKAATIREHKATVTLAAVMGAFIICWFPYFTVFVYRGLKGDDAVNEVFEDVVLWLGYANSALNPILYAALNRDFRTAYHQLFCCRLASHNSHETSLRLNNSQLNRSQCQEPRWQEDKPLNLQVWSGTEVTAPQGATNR
Chain of Histamine H2 receptor (Rattus norvegicus) (P25102 whole entry, the tested form may be a part): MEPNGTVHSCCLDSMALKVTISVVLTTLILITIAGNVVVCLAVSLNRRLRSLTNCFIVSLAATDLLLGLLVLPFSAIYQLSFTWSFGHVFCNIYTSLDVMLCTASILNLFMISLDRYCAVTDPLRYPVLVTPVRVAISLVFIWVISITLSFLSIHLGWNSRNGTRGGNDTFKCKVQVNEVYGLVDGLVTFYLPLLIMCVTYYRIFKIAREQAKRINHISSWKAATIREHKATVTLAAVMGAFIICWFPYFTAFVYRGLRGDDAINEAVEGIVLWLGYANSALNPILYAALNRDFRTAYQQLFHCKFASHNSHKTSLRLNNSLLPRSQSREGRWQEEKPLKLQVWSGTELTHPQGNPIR
Chain of Histamine H1 receptor (Cavia porcellus) (P31389 whole entry, the tested form may be a part): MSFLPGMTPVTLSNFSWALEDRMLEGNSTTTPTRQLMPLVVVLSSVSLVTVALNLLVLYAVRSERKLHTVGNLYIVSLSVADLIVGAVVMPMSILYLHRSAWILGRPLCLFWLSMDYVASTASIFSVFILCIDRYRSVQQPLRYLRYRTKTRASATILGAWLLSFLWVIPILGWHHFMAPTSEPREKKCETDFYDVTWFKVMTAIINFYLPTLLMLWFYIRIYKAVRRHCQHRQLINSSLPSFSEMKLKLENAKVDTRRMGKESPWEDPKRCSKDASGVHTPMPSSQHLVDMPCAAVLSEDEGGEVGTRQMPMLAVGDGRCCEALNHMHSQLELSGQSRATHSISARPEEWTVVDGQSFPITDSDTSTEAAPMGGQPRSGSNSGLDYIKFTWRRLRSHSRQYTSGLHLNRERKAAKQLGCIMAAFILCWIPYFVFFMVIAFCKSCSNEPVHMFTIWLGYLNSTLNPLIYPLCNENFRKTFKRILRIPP

Compound: NCCc1[nH]cnc1Cc1ccccc1
Agonist activity [1]: inactive | Agonist activity [2]: inactive | Agonist activity [3]: inactive | Antagonist activity [4]: < 3.3 | Antagonist activity [5]: inactive | Antagonist activity [6]: 4.4 pA2

Compound: c1ccc(CNCCc2c[nH]cn2)cc1
Antagonist activity [10]: Partial antagonist | Antagonist activity [11]: < 3.3 | Agonist activity [12]: 0.7 | Agonist activity [13]: 0.5 | Agonist activity [14]: 0.4

Compound: NCC(Cc1ccccc1)c1c[nH]cn1 (centres undefined)
Antagonist activity [11]: < 3.3 | Agonist activity [16]: inactive | Antagonist activity [17]: inactive | Agonist activity [14]: 0.1 | Agonist activity [18]: 1 | Antagonist activity [19]: 4 pA2

The remaining lines, values ahead:

Agonist activity [2]: inactive | Antagonist activity [5]: inactive | Antagonist activity [7]: < 3.3 | Agonist activity [8]: 2.3 | Agonist activity [9]: inactive
Compound: NCCc1c[nH]c(Cc2ccccc2)n1

Antagonist activity [11]: < 3.3 | Agonist activity [2]: inactive | Agonist activity [13]: 3 | Antagonist activity [15]: inactive | Agonist activity [8]: 0.4
Compound: NCCc1cn(Cc2ccccc2)cn1

Antagonist activity [11]: < 3.3 | Agonist activity [20]: inactive | Agonist activity [2]: inactive | Agonist activity [3]: inactive | Antagonist activity [5]: inactive | Antagonist activity [6]: 3.6 pA2
Compound: NCCc1cncn1Cc1ccccc1

Agonist activity [2]: inactive | Agonist activity [21]: inactive | Agonist activity [22]: inactive | Antagonist activity [5]: inactive | Antagonist activity [23]: 4.7 pA2 | Antagonist activity [24]: 4.35
Compound: NCCc1ncn(Cc2ccccc2)c1Cc1ccccc1
